The text below walks through data of ChEMBL document CHEMBL2331282, “9-[2-(R)-(Phosphonomethoxy)propyl]-2,6-diaminopurine (R)-PMPDAP and its prodrugs: optimized preparation, including identification of by-products formed, and antiviral evaluation in vitro” (Bioorg Med Chem, 2013).

For data set [1], the system named is Human alphaherpesvirus 3. As to the kind of experiment: Antiviral activity against TK+ Varicella zoster virus OKA. The format is functional. As to conditions: Human alphaherpesvirus 3, strain Oka vaccine.
The test system of data set [2] is Coxsackievirus B4. The experiment in a line: Antiviral activity against Coxsackievirus B4 infected in african green monkey Vero cells. Conditions: Enterovirus B. The format is functional, organism-based.
Data set [3] deals with Human alphaherpesvirus 3. As to the kind of experiment: Antiviral activity against TK- Varicella zoster virus O7-1. The format is functional, organism-based. Conditions: Human alphaherpesvirus 3, O7-1.
Data set [4] relates to Human betaherpesvirus 5. The experiment in a line: Antiviral activity against Human cytomegalovirus at non-toxic concentration. The format is functional, organism-based.
For the next data set, the system named is MT4. The experiment in a line: Cytotoxicity against human MT4 cells assessed as decrease in cell viability after 5 days by CellTiter Glo assay. The format is cell-based. As to conditions: mt4, 120 h. The gist of the method: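 MT-4 cells, 2000/well, in RPMI 1640 with 10% FBS plus penicillin/streptomycin; 3-fold serial dilutions, 10 concentrations, final DMSO ≤0.5%; 10 µM puromycin and 0.5% DMSO controls.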

Data set [5] concerns Punta Toro virus. The experiment in a line: Antiviral activity against Punta Toro virus infected in african green monkey Vero cells. The format is functional, organism-based.
Data set [6] has as its system Human immunodeficiency virus 1. The experiment in a line: Antiviral activity against Human immunodeficiency virus 1 3B infected in human MT4 cells assessed as reduction of virus-induced cytopathicity treated post-viral infection measured after 5 days by Cell-Titer Glo assay. The format is functional, organism-based. As to conditions: MT4, 120 h. (Protection from cytopathic effect is a common read-out in antiviral testing.)

Data set [7] concerns Human alphaherpesvirus 2. The experiment in a line: Antiviral activity against Herpes simplex virus 2 at non-toxic concentration. The format is functional, organism-based.
Data set [8] has as its system Felid alphaherpesvirus 1. The experiment in a line: Antiviral activity against Feline herpes virus at non-toxic concentration. The format is functional, organism-based.
Data set [9] is described as follows: Cytotoxicity against cat CRFK cells assessed as decrease in cell viability after 3 days by CellTiter 96 Aqueous One solution assay. The format is cell-based, Felis catus. Conditions: 72 h.
In the next data set the test system is Vaccinia virus. As to the kind of experiment: Antiviral activity against Vaccinia virus at non-toxic concentration. The format is functional, organism-based. As to conditions: Orthopoxvirus vaccinia.
Data set [10] has as its system Human alphaherpesvirus 1. The experiment in a line: Antiviral activity against Herpes simplex virus 1 at non-toxic concentration. The format is functional, organism-based.
The test system of data set [11] is Feline immunodeficiency virus. As to the kind of experiment: Antiviral activity against Feline immunodeficiency virus infected in cat CRFK cells assessed as decrease in FIV p24 antigen level treated post-viral infection measured after 6 days by ELISA. The format is functional, organism-based. As to conditions: 144 h. An outline of the steps:
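CrFK cells (5000/well) pre-seeded 24 h at 37 °C, 5% CO2; washed with PBS containing 50 µg/ml DEAE-dextran, inoculated with 100 CCID50 FIV plus serial compound dilutions; after 2 h washed and overlaid with 5% FCS DMEM plus compound.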
For orientation: ELISA stands for enzyme-linked immunosorbent assay.

Data set [12] deals with Felid alphaherpesvirus 1. As to the kind of experiment: Antiviral activity against Feline herpes virus infected in cat CRFK cells assessed as reduction of virus-induced cytopathogenicity. The format is functional, organism-based. Conditions: Felid alphaherpesvirus 1, CRFK.
Data set [13] has as its system Human betaherpesvirus 5. As to the kind of experiment: Antiviral activity against Human cytomegalovirus infected in human HEL cells assessed as reduction of virus-induced cytopathogenicity. The format is functional, organism-based. As to conditions: Human betaherpesvirus 5, HEL.
A further data set relates to Feline coronavirus. The experiment in a line: Antiviral activity against Feline coronavirus infected in cat CRFK cells assessed as reduction of virus-induced cytopathogenicity. The format is functional, organism-based. Conditions: Alphacoronavirus 1, CRFK.
Data set [14] relates to Respiratory syncytial virus. The experiment in a line: Antiviral activity against Respiratory syncytial virus infected in human HeLa cells assessed as reduction of virus-induced cytopathogenicity. The format is functional, organism-based.
For data set [15], the system named is Human alphaherpesvirus 1. As to the kind of experiment: Antiviral activity against Herpes simplex virus 1 infected in human HEL cells assessed as reduction of virus-induced cytopathogenicity. The format is functional, organism-based. As to conditions: Human alphaherpesvirus 1, HEL.
Data set [16] has as its system Vesicular stomatitis virus. The experiment in a line: Antiviral activity against Vesicular stomatitis virus infected in human HEL cells assessed as reduction of virus-induced cytopathogenicity. The format is functional, organism-based.
In data set [17] the test system is Coxsackievirus B4. As to the kind of experiment: Antiviral activity against Coxsackievirus B4 infected in dog MDCK cells assessed as reduction of virus-induced cytopathogenicity. The format is functional, organism-based. Conditions: Enterovirus B.
Data set [18] can be described thus: Cytotoxicity against human HeLa cells assessed as alteration of cell morphology up to 100 uM by microscopic analysis. The format is cell-based.
Data set [19] relates to Coxsackievirus B4. As to the kind of experiment: Antiviral activity against Coxsackievirus B4 infected in human HeLa cells assessed as reduction of virus-induced cytopathogenicity. The format is functional, organism-based. Conditions: Enterovirus B.
For data set [20], the system named is Human immunodeficiency virus 1. As to the kind of experiment: Antiviral activity against Human immunodeficiency virus 1 infected in human CEM cells assessed as reduction of virus-induced cytopathogenicity. The format is functional, organism-based. Conditions: Human immunodeficiency virus 1, CCRF-CEM.
The test system of data set [21] is Human alphaherpesvirus 2. The experiment in a line: Antiviral activity against Herpes simplex virus 2 infected in human HEL cells assessed as reduction of virus-induced cytopathogenicity. The format is functional, organism-based. As to conditions: Human alphaherpesvirus 2, HEL.
In data set [22] the test system is Human immunodeficiency virus 2. The experiment in a line: Antiviral activity against Human immunodeficiency virus 2 infected in human CEM cells assessed as reduction of virus-induced cytopathogenicity. The format is functional, organism-based. As to conditions: Human immunodeficiency virus 2, CCRF-CEM.
Data set [23] concerns Punta Toro virus. As to the kind of experiment: Antiviral activity against Punta Toro virus infected in dog MDCK cells assessed as reduction of virus-induced cytopathogenicity. The format is functional, organism-based.
A further data set concerns Sindbis virus. As to the kind of experiment: Antiviral activity against Sindbis virus infected in dog MDCK cells assessed as reduction of virus-induced cytopathogenicity. The format is functional, organism-based.
Data set [24] deals with Vesicular stomatitis virus. The experiment in a line: Antiviral activity against Vesicular stomatitis virus infected in human HeLa cells assessed as reduction of virus-induced cytopathogenicity. The format is functional, organism-based.
Data set [25] has as its system Mammalian orthoreovirus 1. The experiment in a line: Antiviral activity against Reovirus 1 infected in dog MDCK cells assessed as reduction of virus-induced cytopathogenicity. As to conditions: Mammalian orthoreovirus 1, MDCK. The format is functional, organism-based.
Another data set deals with Human respirovirus 3. The experiment in a line: Antiviral activity against Parainfluenza virus 3 infected in dog MDCK cells assessed as reduction of virus-induced cytopathogenicity. The format is functional, organism-based. Conditions: Human respirovirus 3, MDCK.
The nature of data set [26]: Cytotoxicity against human CEM cells assessed as alteration of cell morphology by microscopic analysis. Conditions: CEM cells (CCRF-CEM). The format is cell-based.
Data set [27] can be described thus: Cytotoxicity against dog MDCK cells assessed as alteration of cell morphology up to 100 uM by microscopic analysis. The format is cell-based, Canis lupus familiaris.
Data set [28] is described as follows: Cytotoxicity against cat CRFK cells assessed as alteration of cell morphology up to 100 uM by microscopic analysis. The format is cell-based, Felis catus.
Data set [29] can be described thus: Cytotoxicity against human HEL cells assessed as alteration of cell morphology up to 100 uM by microscopic analysis. The format is cell-based.

pEC50: −log10 of the molar value. Active and inactive are the calls of the source. The rule behind the calls is not given here.

`CCCCCCCCCCCCCCCCOCCCOP(=O)([O-])CO[C@H](C)Cn1cnc2c(N)nc(N)nc21.[Na+]`: the EC50 is below 0.032 µg/mL in the data set on Human alphaherpesvirus 3 [1], 9 µg/mL in the data set with Coxsackievirus B4 [2], 0.058 µg/mL in the data set with Human alphaherpesvirus 3 [3] and 12 µg/mL in the data set on Punta Toro virus [5]. The outcome with Human betaherpesvirus 5 [4], with Human alphaherpesvirus 2 [7], in the data set on Felid alphaherpesvirus 1 [8], with Vaccinia virus and in the data set on Human alphaherpesvirus 1 [10] was inactive. Moreover, the figures for the CC50 (in the data set on MT4; in data set [9]) were 19.8 µM and 96 µM, respectively. Moreover, the figures for the negative-log EC50 (pEC50) in [6] and in data set [11] were 8.65 and 9.24, respectively.
`C[C@@H](O)CNc1nc(N)nc2c1ncn2C[C@@H](C)O`: the concentration giving a half-maximal response (EC50) (in the data set on Felid alphaherpesvirus 1 [12]; in the data set with Human betaherpesvirus 5 [13]; in the data set on Feline coronavirus; in [14]; in the data set on Human alphaherpesvirus 1 [15]; in data set [16]) was above 100 µg/mL each time. Further, the EC50 (with Coxsackievirus B4 [17]; with Coxsackievirus B4 [19]; in data set [20]; with Human alphaherpesvirus 2 [21]; in data set [22]; in the data set with Punta Toro virus [23]) was above 100 µg/mL in each case. The EC50 (in the data set with Sindbis virus; in data set [24]; in data set [25]; with Human respirovirus 3) was above 100 µg/mL throughout. For the same compound, the MCC in data set [18], in data set [26], in data set [27], in data set [28] and in data set [29] was above 100 µg/mL throughout.
For the compound `CCOC(=O)[C@H](C)NP(=O)(CO[C@H](C)Cn1cnc2c(N)nc(N)nc21)N[C@@H](C)C(=O)OCC`, the values for the half-maximal cytotoxic concentration (CC50) (in the data set on MT4; in data set [9]) were above 100 µM and 215 µM, respectively. Moreover, the negative-log EC50 (pEC50) was 6.54 in [6] and 5.96 in data set [11].
As for `C[C@H](Cn1cnc2c(N)nc(N)nc21)OCP(=O)(O)O`, the half-maximal cytotoxic concentration (CC50) is above 100 µM with MT4 and above 500 µM in data set [9]. The pEC50 in [6] is 6.03; in data set [11] it was 6.92.
For `C[C@@H](O)CNc1nc(N)c2ncn(C[C@@H](C)O)c2n1`, the concentration for a half-maximal effect (EC50) (in the data set with Felid alphaherpesvirus 1 [12]; with Human betaherpesvirus 5 [13]; in the data set with Feline coronavirus; in data set [14]; in the data set on Human alphaherpesvirus 1 [15]; in data set [16]) was above 100 µg/mL each time. The concentration for a half-maximal effect (EC50) (in the data set with Coxsackievirus B4 [17]; in the data set on Coxsackievirus B4 [19]; in [20]; in the data set on Human alphaherpesvirus 2 [21]; in [22]; with Punta Toro virus [23]) was above 100 µg/mL in each case. Further, the EC50 (in the data set on Sindbis virus; in data set [24]; in [25]; in the data set on Human respirovirus 3) was above 100 µg/mL throughout. In addition, the MCC in data set [18], in [26], in data set [27], in [28] and in [29] was above 100 µg/mL throughout.
Turning to `C[C@H](Cn1cnc2c(NCP(=O)(O)O)nc(N)nc21)OCP(=O)(O)O`, the concentration giving a half-maximal response (EC50) (with Felid alphaherpesvirus 1 [12]; with Human betaherpesvirus 5 [13]; in the data set on Feline coronavirus; in data set [14]; with Human alphaherpesvirus 1 [15]; in [16]) was above 100 µg/mL throughout. Also, the concentration giving a half-maximal response (EC50) (with Coxsackievirus B4 [17]; with Coxsackievirus B4 [19]; in [20]; in the data set with Human alphaherpesvirus 2 [21]; in data set [22]; with Punta Toro virus [23]) was above 100 µg/mL in each case. The concentration for a half-maximal effect (EC50) (in the data set on Sindbis virus; in data set [24]; in data set [25]; in the data set with Human respirovirus 3) was above 100 µg/mL each time. Further, the MCC in data set [18], in data set [26], in data set [27], in [28] and in data set [29] was above 100 µg/mL throughout.

Usually EC50 stands for the concentration giving half of the maximal effect. In general, CC50 refers to the concentration that lowers cell viability or growth by half. Usually pEC50 stands for −log10 of the EC50, conventionally taken in molar units.
